From PubChem
An excerpt weighted towards active compounds, which were near 4.7% of everything screened.
MC4R antagonist – MC4R antagonists of cAMP signaling, primary screen, cell-based, TR-FRET, antagonist arm of biased-ligand search; Melanocortin receptor 4 (Homo sapiens), P32245; inhibition, % at 6.5 µM; actives 0.48% (n = 360,000); AID 540295, 2011; MC4R-expressing cells, MTII-stimulated cAMP, LANCE TR-FRET;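 active = inhibition above its plate's cutoff, the mean of tested wells on that plate plus 3 SD, cut at about 29% in these data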
Target sequence (P32245 whole entry, looked up): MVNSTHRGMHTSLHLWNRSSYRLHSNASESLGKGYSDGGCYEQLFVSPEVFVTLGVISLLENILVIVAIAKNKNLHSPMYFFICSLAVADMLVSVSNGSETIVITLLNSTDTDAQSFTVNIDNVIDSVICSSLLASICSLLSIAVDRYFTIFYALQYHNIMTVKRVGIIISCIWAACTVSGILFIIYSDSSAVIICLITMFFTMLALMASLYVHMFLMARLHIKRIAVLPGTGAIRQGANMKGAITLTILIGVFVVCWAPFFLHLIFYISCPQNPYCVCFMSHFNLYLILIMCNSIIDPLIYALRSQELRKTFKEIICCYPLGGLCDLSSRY
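System: U2OS-MC4R stable cell line; Technique: Eu-cAMP/anti-cAMP TR-FRET, emission 671 nm; Repeats: single well per compound; Also added: Melanotan II; Dosing: one concentration, 6.5 µM nominal; Schedule: 30-min compound, 1-h challenge, 1-h detection, room temperature.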
MC4R ag barr – MC4R agonists recruiting beta-arrestin, primary screen, cell-based, luminescence, agonist arm of biased-ligand search. Melanocortin receptor 4 (Homo sapiens), P32245. U2OS MC4R beta-arrestin complementation; percent of melanotan II response, DMSO zero. activation, % at 8.9 µM. actives 0.98% (n = 360,000);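 active = activation above a per-plate cutoff, the mean activation of sample wells on that plate plus 3 SD, cut at about 8% in these data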
GAA850 FXN act – FXN promoter activators, primary screen, cell-based, luciferase luminescence, HEK293 lucGAA850; HEK293 lucGAA850 FXN promoter luciferase reporter, 24 h; percent of 10 µM SAHA response; activation, % at 6 µM; actives 0.56% (n = 360,000); AID 540364, 2011;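 active = activation above the average of all compounds screened plus 3 SD, cutoff fixed separately per campaign, cut at about 7.5% in these data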
m5-HT2A agonist – mouse Htr2a agonists via beta-arrestin recruitment, primary screen, cell-based, luminescence; actives 0.66% (n = 360,000); CHO-K1 mHTR2A beta-arrestin complementation; percent of 30 µM serotonin response; activation, % at 7.6 µM; 5-hydroxytryptamine receptor 2A (Mus musculus), P35363;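 active = activation above a run cutoff, the mean activation of all tested compounds plus 3 SD, cut at about 14% in these data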
AHR act – AHR activators, primary screen, cell-based, luminescence, luciferase reporter, human. Aryl hydrocarbon receptor (Homo sapiens), P35869. AHR-responsive luciferase reporter cells. activation, % at 5 µM. actives 2.5% (n = 320,000). AID 2796, 2010; in the data active = activation above about 47%
cAMP nonselect – nonselective cAMP signaling inhibitors, parental cells, counter-screen for MC4R biased antagonist project, cell-based, TR-FRET, U2OS, forskolin, triplicate; shares compounds with MC4R antagonist; LANCE TR-FRET; inhibition, % at 6.5 µM; actives 26% (n = 1,600); AID 602193, 2012;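 active = mean inhibition over triplicates above the low-control well mean plus 3 SD, set per campaign, cut at about 13% in these data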;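 also: signal is single emission at 671 nm which falls as cellular cAMP rises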
MC4R antag conf – MC4R cAMP antagonists, retest, confirmation, cell-based, TR-FRET. shares compounds with MC4R antagonist. MC4R-expressing cells, MTII-stimulated cAMP. inhibition, % at 6.5 µM. actives 27% (n = 1,600); in the data active = inhibition above about 29%
MC4R barr conf – MC4R beta-arrestin agonists, retest, confirmation, cell-based, luminescence, U2OS; shares compounds with MC4R ag barr; U2OS MC4R beta-arrestin recruitment; scaled DMSO 0%, Melanotan II 100%; activation, % at 8.9 µM; actives 31% (n = 2,400); AID 602192, 2012;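 active = mean activation across replicates above the hit cutoff set in the earlier primary screen, cut at about 8% in these data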
MOR DOR agonist – agonists of MOR-DOR heterodimerization, counter-screen for MC4R biased agonist project, cell-based, luminescence | actives 5.8% (n = 2,400) | shares compounds with MC4R ag barr | activation, % at 9.2 µM | AID 602194, 2012 | U2OS PathHunter beta-arrestin, beta-gal luminescence; percent of deltorphin B response, DMSO zero;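 active = mean activation across replicates exceeds the hit threshold derived in the earlier primary screen, cut at about 18% in these data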
GAA30 counter – GAA30 FXN promoter activators, confirmation, counter-screen for GAA850 frataxin promoter activator project, cell-based, luminescence, HEK293, lucGAA30, triplicate; shares compounds with GAA850 FXN act; HEK293 lucGAA30 FXN promoter luciferase, 24 h; DMSO = 0%, 5 µM ipriflavone = 100%; activation, % at 6 µM; actives 66% (n = 1,900);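 active = mean activation above the mean of solvent-only control wells plus 3 SD, cut at about 22% in these data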;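 also: counterscreen of GAA850 promoter hits where activity marks nonselective or luminescence artifacts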
FXN GAA850 conf – FXN GAA850 promoter activators in reporter cells, confirmation, cell-based, luminescence, HEK293 lucGAA850, triplicate. shares compounds with GAA850 FXN act. HEK293 lucGAA850 FXN promoter luciferase reporter, 24 h; 100% = activation by SAHA. activation, % at 6 µM. actives 86% (n = 1,900);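 active = mean activation above a set limit taken from the primary screen, cut at about 8% in these data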
A number is an active result; i = inactive; nt = not tested or not shown.

SMILES	MC4R antagonist	MC4R ag barr	GAA850 FXN act	m5-HT2A agonist	AHR act	cAMP nonselect	MC4R antag conf	MC4R barr conf	MOR DOR agonist	others
COc1ccc2oc(=O)c(-c3csc(Nc4cccc(O)c4)n3)cc2c1	30	13	i	i	i	i	i	28	i
CCc1ccc(NC(=O)C(=O)NCCN2CCN(S(=O)(=O)c3ccccc3)CC2)cc1	32	i	i	i	i	i	i	nt	nt
O=C(Nc1cccc2[nH]c([C@H]3C[C@H](O)[C@@H](CO)O3)nc12)NC(c1ccccc1)c1ccccc1	i	i	i	i	nt	nt	nt	nt	nt
S=c1[nH]c2ccccc2n2c(=S)[nH]nc12	31	i	i	i	i	46	74	nt	nt
CCOC(=O)C1=C(C)NC(C)=C(C(=O)OCC)C1C(=O)OCC(=O)NCc1ccccc1OC	i	i	i	i	i	nt	nt	nt	nt
CN(CCC#N)C(=O)COC(=O)c1ccccc1C(=O)c1ccc(Cl)c([N+](=O)[O-])c1	33	i	i	i	i	24	i	nt	nt
C[C@@H]1CN([C@H](C)CO)C(=O)c2cccc(NC(=O)Nc3ccc(F)cc3)c2O[C@H]1CN(C)C(=O)Nc1ccc(C(F)(F)F)cc1	i	i	i	i	i	nt	nt	nt	nt
C/C(=N\NC(=O)c1ccccc1C)c1cccnc1	i	i	i	i	i	nt	nt	nt	nt
C=C1CCc2c([nH]c3ccc(OCC(C)C)cc23)C1=O	45	14	i	i	nt	i	32	13	i
CC(=O)N1CCc2cc(S(=O)(=O)C(C)CC(=O)NCc3ccco3)ccc21 (stereo not given)	i	i	i	i	nt	nt	nt	nt	nt
C[C@H](CO)N1C[C@H](C)[C@H](CN(C)S(C)(=O)=O)OCc2ccccc2-c2c(n(C)c3ccccc23)C1=O	i	i	i	i	nt	nt	nt	nt	nt
CCCCCCCCCCCCCCCC[N+](C)(C)Cc1ccc(F)cc1	42	16	i	i	nt	i	32	31	i
Nc1nnc(-c2ccc(Cl)cc2Cl)s1	30	i	i	i	i	i	i	nt	nt
COCCNC(=O)C1CCCN(C(=O)c2cc(-c3ccccc3)cs2)CC1 (stereo not given)	i	i	i	i	nt	nt	nt	nt	nt
COc1ccc(OCCN2CCC(C(=O)NC(c3ccsc3)c3ccccc3C)CC2)cc1 (stereo not given)	i	i	i	i	nt	nt	nt	nt	nt
Cn1ccsc1=NC(=O)c1ccc(S(C)(=O)=O)c([N+](=O)[O-])c1	33	i	10	i	62	i	31	nt	nt	GAA30 counter=73;FXN GAA850 conf=30
Cn1c(SCCC#N)nnc1-c1ccc(F)cc1	i	i	i	i	i	nt	nt	nt	nt
